Assay results reported in ChEMBL document CHEMBL4038323, “Discovery and Kinetic Profiling of 7-Aryl-1,2,4-triazolo[4,3-a]pyridines: Positive Allosteric Modulators of the Metabotropic Glutamate Receptor 2” (J Med Chem, 2017).
Activity calls are given as the source filed them. No cut-off for these calls is given here.

Tests used:
[1] = biological target: T1, Metabotropic glutamate receptor 2 (Homo sapiens, UniProt Q14416); assay: Binding affinity to human metabotropic glutamate receptor 2 expressed in CHOK1 cell membranes by scintillation proximity assay
Target sequence in this assay (Q14416 whole entry): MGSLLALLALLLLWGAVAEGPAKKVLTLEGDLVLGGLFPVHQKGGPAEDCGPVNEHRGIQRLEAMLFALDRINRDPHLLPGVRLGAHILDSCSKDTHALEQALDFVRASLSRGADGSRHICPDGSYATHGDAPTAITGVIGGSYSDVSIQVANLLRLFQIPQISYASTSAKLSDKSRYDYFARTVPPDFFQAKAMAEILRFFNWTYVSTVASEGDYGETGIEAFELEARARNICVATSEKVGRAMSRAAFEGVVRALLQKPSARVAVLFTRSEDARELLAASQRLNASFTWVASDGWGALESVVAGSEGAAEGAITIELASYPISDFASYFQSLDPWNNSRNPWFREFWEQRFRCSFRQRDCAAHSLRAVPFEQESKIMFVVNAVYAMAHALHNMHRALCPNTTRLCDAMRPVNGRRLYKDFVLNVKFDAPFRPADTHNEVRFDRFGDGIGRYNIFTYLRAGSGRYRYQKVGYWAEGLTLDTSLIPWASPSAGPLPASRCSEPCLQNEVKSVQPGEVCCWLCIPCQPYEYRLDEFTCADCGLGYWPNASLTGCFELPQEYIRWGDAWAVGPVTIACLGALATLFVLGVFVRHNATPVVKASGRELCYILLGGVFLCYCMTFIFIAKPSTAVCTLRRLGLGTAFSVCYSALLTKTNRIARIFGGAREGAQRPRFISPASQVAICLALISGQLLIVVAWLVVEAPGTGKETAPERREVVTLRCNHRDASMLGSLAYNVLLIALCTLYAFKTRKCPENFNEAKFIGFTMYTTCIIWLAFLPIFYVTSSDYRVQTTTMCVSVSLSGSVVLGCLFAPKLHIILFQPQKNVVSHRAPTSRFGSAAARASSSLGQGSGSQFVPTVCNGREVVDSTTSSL

[2] = biological target: T1, Metabotropic glutamate receptor 2; assay: Displacement of [3H]JNJ-46281222 from human metabotropic glutamate receptor 2 expressed in CHOK1 cell membranes assessed as dissociation rate constant measured every 30 sec for 120 mins by scintillation proximity assay
Summary of the method: (§1)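 For the SPA competition association, CHO-K1_hmGlu2 membranes (20 µg) were pre-coupled 30 min to WGA SPA beads, then mixed with 6 nM [3H]JNJ-46281222, competitor and 1 mM glutamate. Counts were read every 30 s for 120 min at 28°C.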
Target sequence in this assay (Q14416 19-872 limits assumed): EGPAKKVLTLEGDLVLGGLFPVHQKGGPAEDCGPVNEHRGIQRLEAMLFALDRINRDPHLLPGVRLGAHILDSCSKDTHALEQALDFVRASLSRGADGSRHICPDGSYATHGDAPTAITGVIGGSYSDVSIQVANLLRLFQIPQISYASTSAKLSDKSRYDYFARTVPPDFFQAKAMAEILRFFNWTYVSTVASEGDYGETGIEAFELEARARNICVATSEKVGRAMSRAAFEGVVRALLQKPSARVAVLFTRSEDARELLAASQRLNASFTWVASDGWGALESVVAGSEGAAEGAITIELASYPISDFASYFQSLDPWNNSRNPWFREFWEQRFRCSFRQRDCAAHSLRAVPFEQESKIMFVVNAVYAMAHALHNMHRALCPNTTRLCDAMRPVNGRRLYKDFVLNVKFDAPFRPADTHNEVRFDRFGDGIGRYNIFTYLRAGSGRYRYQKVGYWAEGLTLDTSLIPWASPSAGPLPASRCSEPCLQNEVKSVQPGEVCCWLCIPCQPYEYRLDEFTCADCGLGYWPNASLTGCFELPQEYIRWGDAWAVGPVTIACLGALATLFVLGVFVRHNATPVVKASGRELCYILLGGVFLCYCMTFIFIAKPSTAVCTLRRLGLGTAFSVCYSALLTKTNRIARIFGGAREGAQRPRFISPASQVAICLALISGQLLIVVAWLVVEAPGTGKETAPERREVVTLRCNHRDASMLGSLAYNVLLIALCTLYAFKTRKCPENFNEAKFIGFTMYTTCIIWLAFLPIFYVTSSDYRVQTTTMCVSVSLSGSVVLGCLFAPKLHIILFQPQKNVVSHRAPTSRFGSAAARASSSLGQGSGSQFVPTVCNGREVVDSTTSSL

Rattus norvegicus [3] = assay: In vivo positive allosteric modulation of metabotropic glutamate receptor 2 in Sprague-Dawley rat assessed as reduction in REM at 10 mg/kg, po measured for 24 consecutive 5 mins period; type: functional, organism-based
Summary of the method: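 Sprague-Dawley rats (n=8 per group) received single oral doses of 1, 3 or 10 mg/kg or 20% CD vehicle. REM sleep was scored in 24 consecutive 5-min bins over the first 2 h. Comparison was by mixed-model ANOVA.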

Rattus norvegicus [4] = assay: Effect on total sleep in Sprague-Dawley rat at 1 to 10 mg/kg, po measured for 2 hrs; type: ADME, organism-based; conditions: in vivo
[5] = biological target: T1, Metabotropic glutamate receptor 2; assay: Displacement of [3H]JNJ-46281222 from human metabotropic glutamate receptor 2 expressed in CHOK1 cell membranes assessed as association rate constant measured every 30 sec for 120 mins by scintillation proximity assay; summary of the method: as §1
Target sequence in this assay (Q14416 19-872 limits assumed): as above

[6] = biological target: T1, Metabotropic glutamate receptor 2; assay: Displacement of [3H]JNJ-46281222 from human metabotropic glutamate receptor 2 expressed in CHOK1 cell membranes assessed as residence time measured every 30 sec for 120 mins by scintillation proximity assay; summary of the method: as §1
Target sequence in this assay (Q14416 19-872 limits assumed): as above

[7] = biological target: T1, Metabotropic glutamate receptor 2; assay: Displacement of [3H]-JNJ46281222 from human metabotropic glutamate receptor 2 expressed in CHOK1 cell membranes after 60 mins by microbeta counting analysis
Target sequence in this assay (Q14416 whole entry): as the sequence (Q14416 whole entry) above

[8] = biological target: T1, Metabotropic glutamate receptor 2; assay: Positive allosteric modulation of human metabotropic glutamate receptor 2 expressed in CHOK1 cell membranes assessed as increase in glutamate-induced [35S]GTPgammaS binding preincubated for 30 mins followed by [35S]GTPgammaS addition measured after 30 mins by Topcount scintillation counting method; type: functional
Target sequence in this assay (Q14416 whole entry): as above

Brain = assay: Unbound concentration in Sprague-Dawley rat brain at 10 mg/kg, po measured after 1 hr; type: ADME, organism-based; conditions: in vivo
[9] = biological target: T1, Metabotropic glutamate receptor 2; assay: Positive allosteric modulation of human metabotropic glutamate receptor 2 expressed in CHOK1 cells assessed as cellular impedance response by label-free xCELLigence assay
Target sequence in this assay (Q14416 19-872 limits assumed): as the sequence (Q14416 19-872 limits assumed) above

[10] = biological target: T1, Metabotropic glutamate receptor 2; assay: Positive allosteric modulation of human metabotropic glutamate receptor 2 expressed in CHOK1 cells assessed as cellular impedance measured for 20 mins with 15 sec time interval followed by 40 mins with 5 mins time interval and subsequently measured with 15 mins time interval in presence of endogenous glutamate levels by RTCA; type: cell-based
Summary of the method: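 Whole-cell impedance (Cell Index) in CHO-K1_hmGlu2 cells, 40,000/well, 18 h at 37°C before compound addition. Endogenous glutamate was about 90 µM. […] Three experiments in duplicate.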
Target sequence in this assay (Q14416 whole entry): as the sequence (Q14416 whole entry) above

[11] = biological target: T1, Metabotropic glutamate receptor 2; assay: Positive allosteric modulation of human metabotropic glutamate receptor 2 expressed in CHOK1 cells assessed as cellular impedance at 200 nM incubated for 5mins followed by compound washout in presence of endogenous glutamate levels by RTCA; type: cell-based
Target sequence in this assay (Q14416 19-872 limits assumed): as the sequence (Q14416 19-872 limits assumed) above

[12] = biological target: Metabotropic glutamate receptor 5 (Homo sapiens) (UniProt P41594); assay: Antagonist activity at human metabotropic glutamate receptor 5 expressed in HEK293 cells assessed as inhibition of glutamate-induced Ca2+ internalization after 1 hr by fluo-4-AM dye based fluorescence assay; type: functional, cell-based
Sequence of Metabotropic glutamate receptor 5 (Homo sapiens) (P41594 21-1212 limits assumed): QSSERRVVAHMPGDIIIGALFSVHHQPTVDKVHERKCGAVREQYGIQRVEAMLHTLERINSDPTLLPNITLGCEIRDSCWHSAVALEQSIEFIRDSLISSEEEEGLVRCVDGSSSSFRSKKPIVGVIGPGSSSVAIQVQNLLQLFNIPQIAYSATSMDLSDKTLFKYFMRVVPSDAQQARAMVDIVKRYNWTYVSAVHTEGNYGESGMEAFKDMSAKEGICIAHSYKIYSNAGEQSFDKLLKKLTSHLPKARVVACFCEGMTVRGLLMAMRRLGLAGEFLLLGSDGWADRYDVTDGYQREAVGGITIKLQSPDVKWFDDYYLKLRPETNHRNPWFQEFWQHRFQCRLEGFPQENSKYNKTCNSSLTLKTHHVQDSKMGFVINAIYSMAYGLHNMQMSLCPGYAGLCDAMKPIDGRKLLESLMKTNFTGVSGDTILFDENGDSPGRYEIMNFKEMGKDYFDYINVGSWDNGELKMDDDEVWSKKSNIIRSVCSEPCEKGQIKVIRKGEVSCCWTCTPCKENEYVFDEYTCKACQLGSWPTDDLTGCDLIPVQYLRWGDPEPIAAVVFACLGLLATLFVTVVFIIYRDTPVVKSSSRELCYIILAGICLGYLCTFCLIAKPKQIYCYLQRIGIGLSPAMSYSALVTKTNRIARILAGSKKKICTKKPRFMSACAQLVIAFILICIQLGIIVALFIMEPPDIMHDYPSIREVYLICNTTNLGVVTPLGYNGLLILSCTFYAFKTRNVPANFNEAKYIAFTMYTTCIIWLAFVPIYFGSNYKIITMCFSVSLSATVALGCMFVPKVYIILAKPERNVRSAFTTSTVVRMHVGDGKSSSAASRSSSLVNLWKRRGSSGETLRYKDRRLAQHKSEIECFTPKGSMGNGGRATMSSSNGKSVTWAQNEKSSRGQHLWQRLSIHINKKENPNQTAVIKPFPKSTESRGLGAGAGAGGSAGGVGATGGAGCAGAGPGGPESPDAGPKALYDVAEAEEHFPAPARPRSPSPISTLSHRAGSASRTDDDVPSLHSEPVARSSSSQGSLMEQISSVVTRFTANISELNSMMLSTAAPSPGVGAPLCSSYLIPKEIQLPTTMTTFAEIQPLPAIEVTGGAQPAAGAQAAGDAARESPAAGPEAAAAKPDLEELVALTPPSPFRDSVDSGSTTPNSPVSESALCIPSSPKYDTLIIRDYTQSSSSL

[13] = biological target: Metabotropic glutamate receptor 5 (Homo sapiens) (UniProt P41594); assay: Agonist activity at human metabotropic glutamate receptor 5 expressed in HEK293 cells assessed as induction of Ca2+ internalization after 1 hr by fluo-4-AM dye based fluorescence assay; type: functional, cell-based
[14] = biological target: Metabotropic glutamate receptor 7 (Homo sapiens) (UniProt Q14831); assay: Agonist activity at human metabotropic glutamate receptor 7 expressed in HEK293 cells assessed as induction of Ca2+ internalization after 1 hr by fluo-4-AM dye based fluorescence assay; type: functional, cell-based
[15] = biological target: Metabotropic glutamate receptor 4 (Homo sapiens) (UniProt Q14833); assay: Agonist activity at human metabotropic glutamate receptor 4 assessed as increase in [35S]GTPgammaS binding preincubated for 30 mins followed by [35S]GTPgammaS addition measured after 30 mins by Topcount scintillation counting method; type: functional
Sequence of Metabotropic glutamate receptor 4 (Homo sapiens) (Q14833 whole entry): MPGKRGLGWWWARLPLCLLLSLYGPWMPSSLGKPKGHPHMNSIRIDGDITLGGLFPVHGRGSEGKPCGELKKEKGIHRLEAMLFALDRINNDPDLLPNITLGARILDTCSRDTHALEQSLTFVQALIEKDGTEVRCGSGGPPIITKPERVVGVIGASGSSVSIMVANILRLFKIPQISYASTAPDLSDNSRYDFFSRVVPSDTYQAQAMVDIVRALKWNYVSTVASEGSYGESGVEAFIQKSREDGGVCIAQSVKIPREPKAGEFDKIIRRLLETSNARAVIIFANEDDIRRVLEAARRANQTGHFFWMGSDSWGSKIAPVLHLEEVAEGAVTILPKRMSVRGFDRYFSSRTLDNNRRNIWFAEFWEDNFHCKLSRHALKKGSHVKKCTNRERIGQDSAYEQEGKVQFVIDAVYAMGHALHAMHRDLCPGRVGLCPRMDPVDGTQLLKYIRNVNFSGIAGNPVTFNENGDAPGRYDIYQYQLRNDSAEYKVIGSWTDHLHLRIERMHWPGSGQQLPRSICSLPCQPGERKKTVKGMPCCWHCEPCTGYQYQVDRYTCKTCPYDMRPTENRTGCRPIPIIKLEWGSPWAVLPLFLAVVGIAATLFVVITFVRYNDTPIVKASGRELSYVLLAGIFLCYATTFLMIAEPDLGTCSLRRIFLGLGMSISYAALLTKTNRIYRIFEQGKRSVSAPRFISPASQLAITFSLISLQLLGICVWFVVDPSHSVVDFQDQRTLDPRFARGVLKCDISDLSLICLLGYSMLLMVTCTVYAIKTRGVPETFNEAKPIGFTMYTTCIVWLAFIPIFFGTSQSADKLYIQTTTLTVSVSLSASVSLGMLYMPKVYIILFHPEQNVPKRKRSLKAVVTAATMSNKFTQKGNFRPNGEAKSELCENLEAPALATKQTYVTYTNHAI

[16] = biological target: Metabotropic glutamate receptor 3 (Homo sapiens) (UniProt Q14832); assay: Antagonist activity at human metabotropic glutamate receptor 3 expressed in HEK293 cells assessed as inhibition of glutamate-induced Ca2+ internalization after 1 hr by fluo-4-AM dye based fluorescence assay; type: functional, cell-based
[17] = biological target: Metabotropic glutamate receptor 8 (Homo sapiens) (UniProt O00222); assay: Antagonist activity at human metabotropic glutamate receptor 8 expressed in HEK293 cells assessed as inhibition of glutamate-induced Ca2+ internalization after 1 hr by fluo-4-AM dye based fluorescence assay; type: functional, cell-based
[18] = biological target: Metabotropic glutamate receptor 5 (Homo sapiens) (UniProt P41594); assay: Positive allosteric modulation of human metabotropic glutamate receptor 5 expressed in HEK293 cells assessed as induction of Ca2+ […] after 1 hr in the presence of glutamate by fluo-4-AM dye based fluorescence assay; type: functional, cell-based
[19] = biological target: Metabotropic glutamate receptor 4 (Homo sapiens) (UniProt Q14833); assay: Antagonist activity at human metabotropic glutamate receptor 4 assessed as inhibition of glutamate-induced [35S]GTPgammaS binding preincubated for 30 mins followed by [35S]GTPgammaS addition measured after 30 mins by Topcount scintillation counting method; type: functional
[20] = biological target: Metabotropic glutamate receptor 7 (Homo sapiens) (UniProt Q14831); assay: Antagonist activity at human metabotropic glutamate receptor 7 expressed in HEK293 cells assessed as inhibition of glutamate-induced Ca2+ internalization after 1 hr by fluo-4-AM dye based fluorescence assay; type: functional, cell-based
[21] = biological target: Metabotropic glutamate receptor 1 (Homo sapiens) (UniProt Q13255); assay: Antagonist activity at human metabotropic glutamate receptor 1 expressed in HEK293 cells assessed as inhibition of glutamate-induced Ca2+ internalization after 1 hr by fluo-4-AM dye based fluorescence assay; type: functional, cell-based
[22] = biological target: Metabotropic glutamate receptor 3 (Homo sapiens) (UniProt Q14832); assay: Agonist activity at human metabotropic glutamate receptor 3 expressed in HEK293 cells assessed as induction of Ca2+ internalization after 1 hr by fluo-4-AM dye based fluorescence assay; type: functional, cell-based
[23] = biological target: Metabotropic glutamate receptor 1 (Homo sapiens) (UniProt Q13255); assay: Agonist activity at human metabotropic glutamate receptor 1 expressed in HEK293 cells assessed as induction of Ca2+ internalization after 1 hr by fluo-4-AM dye based fluorescence assay; type: functional, cell-based
[24] = biological target: Metabotropic glutamate receptor 6 (Rattus norvegicus) (UniProt P35349); assay: Agonist activity at rat metabotropic glutamate receptor 6 expressed in CHO cell membranes assessed as increase in [35S]GTPgammaS binding preincubated for 30 mins followed by [35S]GTPgammaS addition measured after 30 mins by Topcount scintillation counting method; type: functional
Sequence of Metabotropic glutamate receptor 6 (Rattus norvegicus) (P35349 whole entry): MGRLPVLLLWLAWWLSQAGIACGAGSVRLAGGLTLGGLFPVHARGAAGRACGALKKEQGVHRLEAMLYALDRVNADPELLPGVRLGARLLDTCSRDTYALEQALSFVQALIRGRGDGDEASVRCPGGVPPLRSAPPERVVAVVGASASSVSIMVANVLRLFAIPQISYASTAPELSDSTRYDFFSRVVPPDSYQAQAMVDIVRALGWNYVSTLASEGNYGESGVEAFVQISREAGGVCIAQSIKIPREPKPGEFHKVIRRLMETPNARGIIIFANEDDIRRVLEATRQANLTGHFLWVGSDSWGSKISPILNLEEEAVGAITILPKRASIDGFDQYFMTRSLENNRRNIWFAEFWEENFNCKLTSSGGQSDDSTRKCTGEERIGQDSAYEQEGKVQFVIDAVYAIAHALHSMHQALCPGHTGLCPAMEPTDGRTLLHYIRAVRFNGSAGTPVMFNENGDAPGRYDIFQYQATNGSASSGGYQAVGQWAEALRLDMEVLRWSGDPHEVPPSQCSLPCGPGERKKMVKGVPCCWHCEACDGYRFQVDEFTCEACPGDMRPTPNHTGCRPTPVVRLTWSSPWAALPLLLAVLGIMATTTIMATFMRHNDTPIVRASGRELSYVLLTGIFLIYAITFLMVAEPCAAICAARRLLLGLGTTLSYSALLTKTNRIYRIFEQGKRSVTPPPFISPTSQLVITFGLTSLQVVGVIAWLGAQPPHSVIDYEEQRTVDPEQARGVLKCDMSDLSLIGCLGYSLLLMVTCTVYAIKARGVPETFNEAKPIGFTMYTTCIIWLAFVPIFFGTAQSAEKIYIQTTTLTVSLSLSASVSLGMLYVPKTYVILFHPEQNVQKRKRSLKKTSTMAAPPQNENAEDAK

[25] = biological target: Metabotropic glutamate receptor 6 (Rattus norvegicus) (UniProt P35349); assay: Antagonist activity at rat metabotropic glutamate receptor 6 expressed in CHO cell membranes assessed as inhibition of glutamate-induced [35S]GTPgammaS binding preincubated for 30 mins followed by [35S]GTPgammaS addition measured after 30 mins by Topcount scintillation counting method; type: functional
[26] = biological target: Metabotropic glutamate receptor 8 (Homo sapiens) (UniProt O00222); assay: Agonist activity at human metabotropic glutamate receptor 8 expressed in HEK293 cells assessed as induction of Ca2+ internalization after 1 hr by fluo-4-AM dye based fluorescence assay; type: functional, cell-based
CHO-K1 = assay: Effect on cellular impedance in CHOK1 cells up to 1 uM measured for 20 mins with 15 sec time interval followed by 40 mins with 5 mins time interval and subsequently measured with 15 mins time interval by RTCA; type: functional, cell-based; conditions: Cricetulus griseus
Summary of the method: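 xCELLigence impedance used 40,000 cells/well of wild-type CHO-K1 or CHO-K1_hmGlu2, rested 30 min at room temperature, then 18 h at 37°C, 5% CO2. Cells got 100 nM or 1 µM compound. Reads: every 15 s for 20 min, 5 min for 40 min, then 15 min. Baseline-corrected; three repeats in duplicate.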

[27] = biological target: T1, Metabotropic glutamate receptor 2; assay: Displacement of [3H]-JNJ46281222 from human metabotropic glutamate receptor 2 expressed in CHOK1 cell membranes after 60 mins by liquid scintillation counting method
Target sequence in this assay (Q14416 whole entry): as the sequence (Q14416 whole entry) above

[28] = biological target: T1, Metabotropic glutamate receptor 2; assay: Positive allosteric modulation of human metabotropic glutamate receptor 2 expressed in CHOK1 cells assessed as cellular impedance at 600 nM incubated for 5mins followed by compound washout in presence of endogenous glutamate levels by RTCA; type: cell-based
Target sequence in this assay (Q14416 19-872 limits assumed): as the sequence (Q14416 19-872 limits assumed) above

[29] = biological target: T1, Metabotropic glutamate receptor 2; assay: Positive allosteric modulation of human metabotropic glutamate receptor 2 expressed in CHOK1 cells assessed as cellular impedance at 60 nM incubated for 5mins followed by compound washout in presence of endogenous glutamate levels by RTCA; type: cell-based

Cc1ccc(Oc2ccc(-c3ccn4c(CC5CC5)nnc4c3C(F)(F)F)cc2F)c(C)n1
Kd [1]: 2.5 nM
K [2]: 0.033 min⁻¹
Activity (Rattus norvegicus [3]): Active
Activity (Rattus norvegicus [4]): Non-Toxic
K [5]: 1.3 ×10⁷ /M/min
TIME [6]: 0.502 h
Ki [7]: 2.57 nM
EC50 [8]: 8.71 nM
Drug uptake(free) (Brain): 5 ng/g

FC(F)(F)c1c(-c2ccc(NC3CCOCC3)c(Cl)c2)ccn2c(CC3CC3)nnc12
Kd [1]: 3.8 nM
K [2]: 0.067 min⁻¹
EC80 [9]: 200 nM
EC50 [10]: 18.6 nM
Activity [11]: inactive
K [5]: 1.8 ×10⁷ /M/min
TIME [6]: 0.25 h
Ki [7]: 5.01 nM
EC50 [8]: 18.6 nM

Fc1cc(-c2ccn3c(CC4CC4)nnc3c2Cl)ccc1NC1CC1
Kd [1]: 12.7 nM
K [2]: 0.061 min⁻¹
inhibition [12]: inactive
Activity [13]: inactive
Activity [14]: inactive
Activity [15]: inactive
inhibition [16]: inactive
inhibition [17]: inactive
Activity [18]: inactive
K [5]: 4.8 ×10⁶ /M/min
TIME [6]: 0.273 h
Ki [7]: 10.2 nM
inhibition [19]: inactive
inhibition [20]: inactive
inhibition [21]: inactive
Activity [22]: inactive
EC50 [8]: 63.1 nM
Activity [23]: inactive
Activity [24]: inactive
inhibition [25]: inactive
Activity [26]: inactive

O[C@H]1CC[C@H](Nc2ccc(-c3ccn4c(CC(F)(F)F)nnc4c3Cl)cc2Cl)CC1
Kd [1]: 10.8 nM
K [2]: 0.074 min⁻¹
inhibition [12]: inactive
Activity [13]: inactive
Activity [14]: inactive
Activity [15]: inactive
inhibition [16]: inactive
inhibition [17]: inactive
Activity [18]: inactive
K [5]: 6.7 ×10⁶ /M/min
TIME [6]: 0.227 h
Ki [7]: 6.03 nM
inhibition [19]: inactive
inhibition [20]: inactive
inhibition [21]: inactive
Activity [22]: inactive
EC50 [8]: 41.7 nM
Activity [23]: inactive
Activity [24]: inactive
inhibition [25]: inactive
Activity [26]: inactive

FC(F)(F)c1c(CN2CCC(c3ccccc3)CC2)ccn2c(CC3CC3)nnc12
Activity (CHO-K1): inactive

Fc1cc(-c2ccn3c(CC4CC4)nnc3c2C(F)(F)F)ccc1Oc1ccnc(C2CC2)c1
Kd [1]: 8.6 nM
K [2]: 0.189 min⁻¹
Activity (Rattus norvegicus [3]): Active
Activity (Rattus norvegicus [4]): Non-Toxic
K [5]: 2.2 ×10⁷ /M/min
TIME [6]: 0.0883 h
Ki [7]: 3.63 nM
EC50 [8]: 18.6 nM
Drug uptake(free) (Brain): 3.5 ng/g

N#Cc1c(N2CCC(c3ccccc3)CC2)ccn(CC2CC2)c1=O
Kd [1]: 51 nM
K [2]: 0.09 min⁻¹
Ki [27]: 26.3 nM
K [5]: 1.7 ×10⁶ /M/min
TIME [6]: 0.185 h
EC50 [8]: 79.4 nM

FC(F)(F)c1c(-c2ccc(OC3CCOCC3)c(Cl)c2)ccn2c(CC3CC3)nnc12
Kd [1]: 12.3 nM
K [2]: 0.241 min⁻¹
EC80 [9]: 600 nM
inhibition [12]: inactive
EC50 [10]: 89.1 nM
Activity [13]: inactive
Activity [28]: inactive
Activity [14]: inactive
Activity [15]: inactive
inhibition [16]: inactive
inhibition [17]: inactive
Activity [18]: inactive
K [5]: 2 ×10⁷ /M/min
TIME [6]: 0.0683 h
Ki [7]: 5.25 nM
inhibition [19]: inactive
inhibition [20]: inactive
inhibition [21]: inactive
Activity [22]: inactive
EC50 [8]: 38 nM
Activity [23]: inactive
Activity [24]: inactive
inhibition [25]: inactive
Activity [26]: inactive

CC(C)C(=O)c1ccc(OCc2ccc(CNC(=O)c3cn(C)cn3)cc2)c(C(F)(F)F)c1O
Kd [1]: 100 nM
K [2]: 0.12 min⁻¹
Ki [27]: 79.4 nM
K [5]: 1.2 ×10⁶ /M/min
TIME [6]: 0.14 h
EC50 [8]: 107 nM

Cc1ccc(Oc2ccc(-c3ccn4c(CC5CC5)nnc4c3Cl)cc2Cl)c(C)n1
Kd [1]: 1 nM
K [2]: 0.061 min⁻¹
inhibition [12]: inactive
Activity [13]: inactive
Activity [14]: inactive
Activity [15]: inactive
inhibition [16]: inactive
inhibition [17]: inactive
Activity [18]: inactive
K [5]: 6.2 ×10⁷ /M/min
TIME [6]: 0.272 h
Ki [7]: 6.03 nM
inhibition [19]: inactive
inhibition [20]: inactive
inhibition [21]: inactive
Activity [22]: inactive
EC50 [8]: 12.3 nM
Activity [23]: inactive
Activity [24]: inactive
inhibition [25]: inactive
Activity [26]: inactive

O[C@]1(C2CC2)CC[C@H](Nc2ccc(-c3ccn4c(CC5CC5)nnc4c3C(F)(F)F)cc2Cl)CC1
Kd [1]: 1.5 nM
K [2]: 0.02 min⁻¹
EC80 [9]: 60 nM
EC50 [10]: 11.2 nM
Activity [29]: Active
K [5]: 1.4 ×10⁷ /M/min
TIME [6]: 0.825 h
Ki [7]: 0.891 nM
EC50 [8]: 1.12 nM
